Where “and” joins values, the source holds several entries; their conditions need not be identical. Equal entries are not always repeated.
Test system: Fibroblast
Test: Multiplex assay against human fibroblast
Assay type: toxicity, cell-based
Settings: number of replicates 2
Procedure, shortened: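 With compound added, live cells were imaged on a CQ1 microscope at 37°C and 5% CO2; staining with Hoechst33342, BioTracker Green Microtubule Cytoskeleton Dye, MitoTracker Red and Annexin V Alexa Fluor 680 had been done at seeding. The CellPathfinder machine-learning gating scheme split cells into Hoechst high-intensity objects or normal cells, normal cells into healthy, pyknosed or fragmented nuclei, and pyknosed cells into mitotic or apoptotic. The tubulin, mitochondrial-mass and membrane-permeability phenotypes are per cents of healthy-nucleus cells.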

[1] = 12 h, 1 µM, compound concentration 1 uM
[2] = 12 h, 10 µM, compound concentration 10 uM
[3] = 24 h, 1 µM, compound concentration 1 uM
[4] = 24 h, 10 µM, compound concentration 10 uM
[5] = 48 h, 1 µM, compound concentration 1 uM
[6] = 48 h, 10 µM, compound concentration 10 uM

## COc1nc2ccc([C@@](O)(c3ccc(Cl)cc3)c3cncn3C)cc2c(Cl)c1Cc1ccc(-n2cccn2)cc1 [JNJ-53721590]
[1]
  Population Apoptotic (%): 30%
  Population Fragmented Nuclei (%): 6% and 11%
  Population Healthy Nuclei (%): 68% and 55%
  Population Hoechst High Intensity Objects (%): 0%
  Population Membrane Permeable-Phenotype (%): 9% and 11%
  Population Mitochondria Different-Phenotype (%): 2% and 1%
  Population Mitotic Cells (%): 69%
  Population Normal (%): 100%
  Population Pyknosed Nuclei (%): 24% and 32%
  Population Tubulin-Different-Phenotype (%): 38% and 37%
  Total Cell Count: 210 and 189
[2]
  Population Apoptotic (%): 37% and 45%
  Population Fragmented Nuclei (%): 14% and 7%
  Population Healthy Nuclei (%): 63% and 67%
  Population Hoechst High Intensity Objects (%): 0%
  Population Membrane Permeable-Phenotype (%): 20%
  Population Mitochondria Different-Phenotype (%): 5% and 3%
  Population Mitotic Cells (%): 62% and 55%
  Population Normal (%): 99% and 100%
  Population Pyknosed Nuclei (%): 21% and 24%
  Population Tubulin-Different-Phenotype (%): 73%
  Total Cell Count: 206 and 241
[3]
  Population Apoptotic (%): 62% and 56%
  Population Fragmented Nuclei (%): 6% and 14%
  Population Healthy Nuclei (%): 68% and 62%
  Population Hoechst High Intensity Objects (%): 0%
  Population Membrane Permeable-Phenotype (%): 3% and 10%
  Population Mitochondria Different-Phenotype (%): 2% and 9%
  Population Mitotic Cells (%): 37% and 43%
  Population Normal (%): 100%
  Population Pyknosed Nuclei (%): 25% and 23%
  Population Tubulin-Different-Phenotype (%): 31% and 37%
  Total Cell Count: 199 and 197
[4]
  Population Apoptotic (%): 51% and 70%
  Population Fragmented Nuclei (%): 20% and 12%
  Population Healthy Nuclei (%): 62% and 60%
  Population Hoechst High Intensity Objects (%): 0%
  Population Membrane Permeable-Phenotype (%): 9% and 6%
  Population Mitochondria Different-Phenotype (%): 18% and 20%
  Population Mitotic Cells (%): 48% and 29%
  Population Normal (%): 100% and 99%
  Population Pyknosed Nuclei (%): 16% and 27%
  Population Tubulin-Different-Phenotype (%): 75% and 69%
  Total Cell Count: 218 and 241
[5]
  Population Apoptotic (%): 85% and 72%
  Population Fragmented Nuclei (%): 10% and 13%
  Population Healthy Nuclei (%): 72% and 67%
  Population Hoechst High Intensity Objects (%): 0%
  Population Membrane Permeable-Phenotype (%): 3% and 2%
  Population Mitochondria Different-Phenotype (%): 0% and 1%
  Population Mitotic Cells (%): 14% and 27%
  Population Normal (%): 100%
  Population Pyknosed Nuclei (%): 17% and 19%
  Population Tubulin-Different-Phenotype (%): 20% and 15%
  Total Cell Count: 205
[6]
  Population Apoptotic (%): 87%
  Population Fragmented Nuclei (%): 26% and 18%
  Population Healthy Nuclei (%): 64%
  Population Hoechst High Intensity Objects (%): 0%
  Population Membrane Permeable-Phenotype (%): 1% and 2%
  Population Mitochondria Different-Phenotype (%): 7% and 8%
  Population Mitotic Cells (%): 12%
  Population Normal (%): 99% and 100%
  Population Pyknosed Nuclei (%): 9% and 16%
  Population Tubulin-Different-Phenotype (%): 63% and 53%
  Total Cell Count: 247 and 282

## CCNc1ccc(-c2nn(-c3ccccc3C)c3c2C(C)Cc2nc(NC(=O)OC)sc2-3)cn1.O=C(O)C(F)(F)F (configuration not stated)
[1]
  Population Apoptotic (%): 34% and 35%
  Population Fragmented Nuclei (%): 22% and 27%
  Population Healthy Nuclei (%): 60% and 57%
  Population Hoechst High Intensity Objects (%): 0%
  Population Membrane Permeable-Phenotype (%): 5% and 3%
  Population Mitochondria Different-Phenotype (%): 0% and 3%
  Population Mitotic Cells (%): 65%
  Population Normal (%): 100%
  Population Pyknosed Nuclei (%): 17% and 14%
  Population Tubulin-Different-Phenotype (%): 35% and 27%
  Total Cell Count: 255 and 278
[2]
  Population Apoptotic (%): 43% and 57%
  Population Fragmented Nuclei (%): 15% and 26%
  Population Healthy Nuclei (%): 66% and 61%
  Population Hoechst High Intensity Objects (%): 0% and 1%
  Population Membrane Permeable-Phenotype (%): 17% and 10%
  Population Mitochondria Different-Phenotype (%): 6% and 12%
  Population Mitotic Cells (%): 56% and 42%
  Population Normal (%): 100% and 98%
  Population Pyknosed Nuclei (%): 18% and 12%
  Population Tubulin-Different-Phenotype (%): 87% and 86%
  Total Cell Count: 216 and 211
[3]
  Population Apoptotic (%): 40% and 46%
  Population Fragmented Nuclei (%): 20% and 17%
  Population Healthy Nuclei (%): 64% and 70%
  Population Hoechst High Intensity Objects (%): 0%
  Population Membrane Permeable-Phenotype (%): 4% and 3%
  Population Mitochondria Different-Phenotype (%): 2% and 4%
  Population Mitotic Cells (%): 60% and 53%
  Population Normal (%): 100% and 99%
  Population Pyknosed Nuclei (%): 15% and 12%
  Population Tubulin-Different-Phenotype (%): 35% and 28%
  Total Cell Count: 225 and 233
[4]
  Population Apoptotic (%): 62% and 68%
  Population Fragmented Nuclei (%): 21% and 27%
  Population Healthy Nuclei (%): 62% and 65%
  Population Hoechst High Intensity Objects (%): 0%
  Population Membrane Permeable-Phenotype (%): 9% and 8%
  Population Mitochondria Different-Phenotype (%): 12%
  Population Mitotic Cells (%): 37% and 31%
  Population Normal (%): 99% and 100%
  Population Pyknosed Nuclei (%): 16% and 7%
  Population Tubulin-Different-Phenotype (%): 88%
  Total Cell Count: 195 and 209
[5]
  Population Apoptotic (%): 58% and 20%
  Population Fragmented Nuclei (%): 13% and 15%
  Population Healthy Nuclei (%): 77% and 78%
  Population Hoechst High Intensity Objects (%): 0%
  Population Membrane Permeable-Phenotype (%): 5% and 2%
  Population Mitochondria Different-Phenotype (%): 2% and 0%
  Population Mitotic Cells (%): 41% and 80%
  Population Normal (%): 100% and 99%
  Population Pyknosed Nuclei (%): 8% and 6%
  Population Tubulin-Different-Phenotype (%): 26% and 18%
  Total Cell Count: 208 and 225
[6]
  Population Apoptotic (%): 84% and 76%
  Population Fragmented Nuclei (%): 15% and 19%
  Population Healthy Nuclei (%): 65% and 64%
  Population Hoechst High Intensity Objects (%): 0%
  Population Membrane Permeable-Phenotype (%): 5% and 3%
  Population Mitochondria Different-Phenotype (%): 19% and 22%
  Population Mitotic Cells (%): 15% and 24%
  Population Normal (%): 100%
  Population Pyknosed Nuclei (%): 18% and 15%
  Population Tubulin-Different-Phenotype (%): 87% and 90%
  Total Cell Count: 169 and 157

— ChEMBL document CHEMBL5303300, “EUbOPEN Chemogenomics Library - Multiplex” (2023)
